ChEMBL document CHEMBL1125798, “Synthesis and biological activity of a series of diaryl-substituted alpha-cyano-beta-hydroxypropenamides, a new class of anthelmintic agents” (1991)

Columns and labels:
Type in all cases: functional
Rodentolepis nana [1] = assay: The compound was tested for anthelmintic activity against mice, infected with parasite Hymenolepis nana at a dose of 250(ppm in feed)
How it was run: (§1)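 Compound was given in feed ad libitum from 24 h postinfection for 18 days, four mice per group. On day 19, N. dubius were counted in the duodenum and H. nana in the ileum. Result is % reduction of mean worm burden vs untreated control; ≤25% was recorded as 0.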

[2] = test system: Heligmosomoides polygyrus; assay: Anthelmintic activity against mice, infected with parasite Nematospiroides dubius, at a dose of 250(ppm in feed); how it was run: as §1
Rodentolepis nana [3] = assay: Anthelmintic activity against mice infected with parasite Hymenolepis nana at a dose of 62(ppm in feed).; how it was run: as §1
Rodentolepis nana [4] = assay: Anthelmintic activity against mice infected with parasite Hymenolepis nana at a dose of 125 ppm (in feed); how it was run: as §1
[5] = test system: Heligmosomoides polygyrus; assay: Anthelmintic activity against mice, infected with parasite Nematospiroides dubius, at a dose of 125 (ppm in feed); how it was run: as §1
[6] = test system: Heligmosomoides polygyrus; assay: Anthelmintic activity against mice infected with parasite Nematospiroides dubius, at a dose of 62(ppm in feed).; how it was run: as §1
Ovis aries [7] = assay: Anthelmintic activity against sheep, infected with Haemonchus contortus, at a dose of 30 mg/kg.
How it was run: (§2)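 Merino ewes and wethers (12-15 months, 25-35 kg) received L3 intraruminally on day 0. Susceptible strains: H. contortus 6000, O. circumcincta 8000, T. colubriformis 8000. Benzimidazole-resistant strains: 8000, 9000, 9000. Animals were allocated by day-27 fecal egg count (n = 4-7) and given a single intraruminal dose in 0.5% carboxymethylcellulose saline. Adult worms in abomasum and small intestine were counted on day 35. Result is mean % reduction vs untreated controls.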

Ovis aries [8] = assay: Anthelmintic activity against sheep, infected with Ostertagia circumcincta, at a dose of 30 mg/kg.; how it was run: as §2
Ovis aries [9] = assay: Anthelmintic activity against sheep, infected with Trichostrongylus colubriformis, at a dose of 30 mg/kg.; how it was run: as §2
Rodentolepis nana [10] = assay: The compound was tested for anthelmintic activity against mice, infected with parasite Hymenolepis nana at a dose of 31(ppm in feed); how it was run: as §1
[11] = test system: Heligmosomoides polygyrus; assay: Anthelmintic activity against mice, infected with parasite Nematospiroides dubius, at a dose of 31(ppm in feed); how it was run: as §1
[12] = test system: Heligmosomoides polygyrus; assay: Anthelmintic activity against mice, infected with parasite Nematospiroides dubius, at a dose of 62(ppm in feed); how it was run: as §1
Rodentolepis nana [13] = assay: The compound was tested for anthelmintic activity against mice, infected with parasite Hymenolepis nana at a dose of 500(ppm in feed); how it was run: as §1
[14] = test system: Heligmosomoides polygyrus; assay: Anthelmintic activity against mice, infected with parasite Nematospiroides dubius, at a dose of 500(ppm in feed); how it was run: as §1

Row | SMILES | Reduction (Rodentolepis nana [3]) [%] | Reduction (Rodentolepis nana [4]) [%] | Reduction [5] [%] | Reduction [6] [%] | further results
1 | N#C/C(C(=O)Nc1ccc(Sc2ccccc2)cc1)=C(/O)c1ccc(C(F)(F)F)cc1 |  |  |  |  | Reduction (Rodentolepis nana [1]): 0%; Reduction [2]: 0%
2 | N#C/C(C(=O)Nc1ccc(C(F)(F)F)cc1)=C(/O)c1ccc(OC(F)(F)F)cc1 | 0 | 100 | 100 | 86 | 
3 | N#C/C(C(=O)Nc1ccc(Cl)cc1)=C(/O)c1ccc(C(F)(F)F)cc1 | 78 | 100 | 100 | 65 | 
4 | N#C/C(C(=O)Nc1ccc(N=C=S)cc1)=C(/O)c1ccc(C(F)(F)F)cc1 |  | 0 | 80 |  | 
5 | N#C/C(C(=O)Nc1ccc(C(F)(F)F)cc1)=C(/O)c1cc(Cl)cc(Cl)c1 | 0 | 100 | 100 | 0 | Reduction (Ovis aries [7]): 100%; Reduction (Ovis aries [8]): 0%; Reduction (Ovis aries [9]): 0%
6 | Cc1cc([N+](=O)[O-])ccc1NC(=O)/C(C#N)=C(\O)c1ccc(C(F)(F)F)cc1 | 0 | 99 | 97 | 35 | Reduction (Ovis aries [7]): 0%; Reduction (Ovis aries [8]): 0%; Reduction (Ovis aries [9]): 0%
7 | N#C/C(C(=O)Nc1ccc(Cl)c(Cl)c1)=C(/O)c1ccc(Cl)cc1 |  | 47 | 57 |  | 
8 | N#C/C(C(=O)Nc1ccc(C(F)(F)F)cc1)=C(/O)c1ccc(Oc2ccc(Cl)cc2)cc1 |  | 0 | 30 |  | 
9 | N#C/C(C(=O)Nc1ccc(OC(F)(F)F)cc1)=C(/O)c1ccc(OC(F)(F)F)cc1 | 56 |  |  | 100 | Reduction (Rodentolepis nana [10]): 0%; Reduction [11]: 39%
10 | COc1ccc(/C(O)=C(\C#N)C(=O)Nc2ccc(C(F)(F)F)cc2)cc1 |  | 0 | 0 |  | 
11 | N#C/C(C(=O)Nc1ccc(F)cc1)=C(/O)c1ccc(C(F)(F)F)cc1 | 0 | 0 | 100 |  | Reduction [12]: 0%
12 | CS(=O)(=O)c1ccc(NC(=O)/C(C#N)=C(\O)c2ccc(C(F)(F)F)cc2)cc1 |  | 0 | 0 |  | 
13 | N#C/C(C(=O)Nc1ccc(C(F)(F)F)cc1)=C(/O)c1ccc(Cl)c(Cl)c1 | 0 | 0 | 95 | 0 | 
14 | N#C/C(C(=O)Nc1ccc(Br)cc1)=C(/O)c1ccc(Br)cc1 | 0 | 0 | 100 | 29 | 
15 | CC(=O)c1ccc(NC(=O)/C(C#N)=C(\O)c2ccc(C(F)(F)F)cc2)cc1 |  | 0 | 0 |  | 
16 | N#C/C(C(=O)Nc1ccccc1)=C(/O)c1ccc(C(F)(F)F)cc1 |  |  |  |  | Reduction (Rodentolepis nana [13]): 100%; Reduction [14]: 32%
17 | N#C/C(C(=O)Nc1cccc(C(F)(F)F)c1)=C(/O)c1ccc(C(F)(F)F)cc1 |  | 0 | 0 |  | 
18 | COc1ccc(NC(=O)/C(C#N)=C(\O)c2ccc(C(F)(F)F)cc2)cc1 |  | 0 | 0 |  | 
19 | N#C/C(C(=O)Nc1ccc(C(F)(F)F)cc1)=C(/O)c1ccc(S(=O)(=O)c2ccccc2)cc1 |  | 0 | 0 |  | 
20 | Cc1cc(C#N)ccc1NC(=O)/C(C#N)=C(\O)c1ccc(C(F)(F)F)cc1 | 0 | 100 | 90 | 0 | 
21 | N#C/C(C(=O)Nc1ccc(Cl)cc1)=C(/O)c1ccc(Cl)cc1 | 30 | 100 | 100 | 59 | 
22 | N#C/C(C(=O)Nc1ccc(C(F)(F)F)cc1)=C(/O)c1ccc(Cl)cc1Cl | 52 |  |  | 32 | 
23 | N#C/C(C(=O)Nc1ccc(Cl)c(Cl)c1)=C(/O)c1ccc(C(F)(F)F)cc1 | 0 | 93 | 100 | 0 | 
24 | COC(=O)c1ccc(NC(=O)/C(C#N)=C(\O)c2ccc(C(F)(F)F)cc2)cc1 |  | 0 | 0 |  | 
25 | N#C/C(C(=O)Nc1ccc(Br)cc1)=C(/O)c1ccc(Cl)cc1 | 0 | 0 | 100 | 47 | 
26 | N#C/C(C(=O)Nc1ccc(C(F)(F)F)cc1)=C(/O)c1ccc(I)cc1 | 0 | 89 | 97 | 0 | 

Row | SMILES | Reduction (Rodentolepis nana [3]) [%] | Reduction (Rodentolepis nana [4]) [%] | Reduction [5] [%] | Reduction [6] [%] | further results
27 | N#C/C(C(=O)Nc1ccccc1C(F)(F)F)=C(/O)c1ccc(C(F)(F)F)cc1 |  | 0 | 0 |  | 
28 | N#C/C(C(=O)Nc1ccc(F)cc1)=C(/O)c1ccc(F)cc1 |  | 0 | 0 |  | 
29 | N#C/C(C(=O)c1ccc(C(F)(F)F)cc1)=C(/S)Nc1ccc(C(F)(F)F)cc1 |  | 0 | 0 |  | Reduction (Rodentolepis nana [1]): 90%; Reduction [2]: 100%
30 | N#C/C(C(=O)Nc1ccc(C(F)(F)F)cc1)=C(/O)Cc1ccc(C(F)(F)F)cc1 |  | 0 | 35 |  | Reduction (Rodentolepis nana [1]): 0%; Reduction [2]: 90%; Reduction (Ovis aries [7]): 78%; Reduction (Ovis aries [8]): 0%; Reduction (Ovis aries [9]): 0%
31 | N#C/C(C(=O)Nc1ccc(Cl)cc1Cl)=C(/O)c1ccc(C(F)(F)F)cc1 | 63 | 100 | 89 | 0 | 
32 | N#C/C(C(=O)Nc1ccc(C(F)(F)F)cc1)=C(/O)c1ccc(C#N)cc1 |  | 78 | 28 |  | 
33 | N#C/C(C(=O)Nc1ccc(C(F)(F)F)cc1)=C(/O)c1ccc([N+](=O)[O-])cc1 | 69 |  |  | 0 | 
34 | N#C/C(C(=O)Nc1ccc(Cl)c(Cl)c1)=C(/O)c1ccc(Cl)c(Cl)c1 |  | 0 | 0 |  | Reduction (Ovis aries [7]): 100%; Reduction (Ovis aries [8]): 0%; Reduction (Ovis aries [9]): 0%
35 | N#C/C(C(=O)Nc1ccc(Cl)cc1)=C(/O)c1ccc(Br)cc1 | 0 | 0 | 100 | 76 | 
36 | N#C/C(C(=O)Nc1ccc(C(F)(F)F)cc1)=C(O)\C=C\c1ccc(C(F)(F)F)cc1 |  |  |  |  | Reduction (Rodentolepis nana [1]): 0%; Reduction [2]: 48%
37 | N#C/C(C(=O)Nc1ccc(C#N)cc1)=C(/O)c1ccc(C(F)(F)F)cc1 | 0 | 100 | 100 | 43 | Reduction (Ovis aries [7]): 87%; Reduction (Ovis aries [8]): 7%; Reduction (Ovis aries [9]): 26%
38 | N#C/C(C(=O)Nc1ccc(Cl)cc1)=C(/O)c1ccc(Cl)c(Cl)c1 | 0 | 100 | 100 | 32 | 
39 | N#C/C(C(=O)Nc1ccc(C(F)(F)F)cc1)=C(/O)c1cccc(C(F)(F)F)c1 | 0 | 100 | 89 | 0 | 
40 | CCN(CC)C(=O)c1ccc(NC(=O)/C(C#N)=C(\O)c2ccc(C(F)(F)F)cc2)cc1 |  | 0 | 0 |  | 
41 | N#C/C(C(=O)Nc1ccc(Sc2ccc(Cl)cc2)cc1)=C(/O)c1ccc(C(F)(F)F)cc1 |  | 0 | 0 |  | Reduction (Rodentolepis nana [1]): 33%; Reduction [2]: 94%
42 | N#C/C(C(=O)Nc1ccc(C(F)(F)F)cc1)=C(/O)c1cccc(Cl)c1 |  | 0 | 0 |  | 
43 | N#C/C(C(=O)Nc1ccc(C(F)(F)F)cc1)=C(/O)c1ccc(F)cc1 | 0 | 100 | 100 | 0 | 
44 | N#C/C(C(=O)Nc1ccc(C(F)(F)F)cc1)=C(/O)c1ccc(Cl)cc1 | 0 |  |  | 53 | 
45 | N#C/C(C(=O)Nc1ccc(I)cc1)=C(/O)c1ccc(C(F)(F)F)cc1 | 0 | 0 | 100 | 0 | 
46 | CN(C(=O)/C(C#N)=C(\O)c1ccc(C(F)(F)F)cc1)c1ccc(C(F)(F)F)cc1 | 0 | 0 | 100 | 76 | 
47 | N#C/C(C(=O)Nc1ccc(Oc2ccc(Cl)cc2)c(Cl)c1)=C(/O)c1ccc(C(F)(F)F)cc1 |  | 0 | 0 |  | Reduction (Rodentolepis nana [13]): 83%; Reduction (Ovis aries [7]): 0%; Reduction (Ovis aries [8]): 0%; Reduction (Ovis aries [9]): 0%; Reduction [14]: 100%
48 | N#CSc1ccc(NC(=O)/C(C#N)=C(\O)c2ccc(C(F)(F)F)cc2)cc1 |  | 0 | 0 |  | 
49 | N#C/C(C(=O)Nc1ccc(C(F)(F)F)cc1)=C(/O)c1ccccc1C(F)(F)F |  | 0 | 0 |  | 
50 | N#C/C(C(=O)Nc1ccc(Br)cc1)=C(/O)c1ccc(C(F)(F)F)cc1 | 0 | 95 | 100 | 56 | 
51 | Cc1ccc(/C(O)=C(\C#N)C(=O)Nc2ccc(C(F)(F)F)cc2)cc1 |  | 0 | 0 |  | 
